Test [1] deals with Mus musculus. The experiment in a line: compound was tested in vivo for lower blood glucose levels in diabetic obese ob/ob mice by measuring postprandial blood glucose level on day 3 after 4 hours at 200 uM/kg oral dose. Type of test: functional. The essentials: (§1)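 Adult male C57BL ob/ob mice, fed, grouped (6/group) and matched for blood glucose on day 0; mice under 150 mg/dL excluded. Oral dosing in the morning on days 1-3, vehicle 0.5% CMC with 0.2% Tween-80. Significance versus vehicle.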

In test [2] the test system is Mus musculus. Put plainly: compound was tested in vivo for lower blood glucose levels in diabetic obese ob/ob mice by measuring postprandial blood glucose level on day1 after 2 hours at 200 uM/kg oral dose. It is filed as functional. In outline: as §1
Test [3] has as its system Mus musculus. The experiment in a line: compound was tested in vivo for lower blood glucose levels in diabetic obese ob/ob mice by measuring postprandial blood glucose level on day1 after 4 hours at 200 uM/kg oral dose. Type of test: functional. In outline: as §1
Test [4] relates to Mus musculus. The experiment in a line: compound was tested in vivo for lower blood glucose levels in diabetic obese ob/ob mice by measuring postprandial blood glucose level on day 3 after 2 hours at 200 uM/kg oral dose. It is filed as functional. The essentials:
as §1

Test [5] in a line: lowest concentration at which glucose utilized was greater than or equal to 140% of control value tested in a glucose utilization L6 myocyte in vitro assay. Type of test: functional, Rattus norvegicus. The essentials:
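Differentiated rat L6 myotubes (day 11 or 13 after plating) exposed 20 h to compound in serum-free DMEM with 15 mM glucose and 1% final DMSO. Tested in quadruplicate at 3, 10, 30, 100, 300 µM. Glucose left in the medium read by glucose oxidase. Value is the lowest concentration giving at least 40% more utilization than control.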

The subject of test [6] is Mus musculus. Put plainly: compound was tested in vivo for lower blood glucose levels in diabetic obese ob/ob mice by measuring postprandial blood glucose level on day 3 after 8 hours at 200 uM/kg oral dose. It is filed as functional. The essentials:
as §1

Test [7] is described as follows: compound was tested in vivo for lower blood glucose levels in diabetic obese ob/ob mice by measuring postprandial blood glucose level on day1 after 2 hours at 15.86 uM/kg oral dose. Type of test: functional, Mus musculus. The essentials:
as §1

The nature of test [8]: compound was tested in vivo for lower blood glucose levels in diabetic obese ob/ob mice by measuring postprandial blood glucose level on day1 after 4 hours at 15.86 uM/kg oral dose. Type of test: functional, Mus musculus. The essentials:
as §1

For test [9], the system named is Mus musculus. The experiment in a line: In vivo lowering of blood glucose levels in diabetic obese ob/ob mice by measuring postprandial blood glucose level on day 3 after 4 hours at 300 uM/kg oral dose. Type of test: functional. In outline:
as §1

For test [10], the system named is Mus musculus. The experiment in a line: compound was tested in vivo for lower blood glucose levels in diabetic obese ob/ob mice by measuring postprandial blood glucose level on day1 after 4 hours at 300 uM/kg oral dose *p < 0.05. It is filed as functional. The essentials:
as §1

The test system of test [11] is Mus musculus. The experiment in a line: In vivo lowering of blood glucose levels in diabetic obese ob/ob mice by measuring postprandial blood glucose level on day 3 after 8 hours at 300 uM/kg oral dose. Type of test: functional. The essentials:
as §1

Test [12] has as its system Mus musculus. The experiment in a line: In vivo lowering of blood glucose levels in diabetic obese ob/ob mice, measuring postprandial blood glucose level on day 3 after 2 hours at 300 uM/kg oral dose. Type of test: functional. The essentials: as §1
Test [13] has as its system Mus musculus. The experiment in a line: In vivo lowering of blood glucose levels in diabetic obese ob/ob mice, measuring postprandial blood glucose level on day1 after 2 hours at 300 uM/kg oral dose. It is filed as functional. In outline:
as §1

In test [14] the test system is Mus musculus. The experiment in a line: In vivo lowering of blood glucose levels in diabetic obese ob/ob mice by measuring postprandial blood glucose level on day1 after 4 hours at 300 uM/kg oral dose. Type of test: functional. In outline: as §1

The values below come from ChEMBL document CHEMBL1131263, “Substituted tetrahydropyrrolo[2,1-b]oxazol-5(6H)-ones and tetrahydropyrrolo[2,1-b]thiazol-5(6H)-ones as hypoglycemic agents” (1998).

Turning to `O=C1C[C@@H]2O[C@@H](CO)CN12`, the Efficacy in the test on Mus musculus [1] stood at 23%; in the test on Mus musculus [2] it was 66%; in the test on Mus musculus [3], 86%; in the test with Mus musculus [4], 53%; in the test with Mus musculus [6] it was 44%. In [5], the “Lowest effective concentration for glucose utilization ≥140% of control” value amounted to 30 µM.
With `CC(C)C(N)C(=O)NC(C(=O)O)C(O)[C@H]1CN2C(=O)C[C@@H]2O1` (stereo partly specified), the Efficacy in test [7] and in test [8] was 63% throughout. The “Lowest effective concentration for glucose utilization ≥140% of control” value in test [5] came to 10 µM.
With `O=C1CC[C@]2(c3ccc(Cl)cc3)O[C@H](COc3ccc(Cl)cc3)CN12`, the Efficacy is recorded as -15% in the test with Mus musculus [1]; 31% in the test on Mus musculus [2]; 46% in the test on Mus musculus [3]; 14% with Mus musculus [4]; -26% in the test on Mus musculus [6]. Besides, the “Lowest effective concentration for glucose utilization ≥140% of control” value in [5] is 30 µM.
Regarding `OCc1cc(-c2ccc(C(F)(F)F)cc2)no1`, the Efficacy in the test with Mus musculus [9] was found to be 48%; in the test with Mus musculus [10], 52%; in the test with Mus musculus [11], 50%; in the test on Mus musculus [12] it was 6%; with Mus musculus [13] it was 14%. Moreover, the “Lowest effective concentration for glucose utilization ≥140% of control” value in test [5] was 100 µM.
As to `CC(C)(O)c1cc(-c2ccc(Oc3ccccc3)cc2)no1`, the Efficacy is on record as 60% in the test on Mus musculus [9]; 55% in the test with Mus musculus [11]; -2% in the test with Mus musculus [14]; 61% with Mus musculus [12]; 6% with Mus musculus [13]. Also, in [5], the “Lowest effective concentration for glucose utilization ≥140% of control” value was 30 µM.
For the molecule `O=C1CC[C@]2(c3ccc(Cl)c(Cl)c3)OC(COc3ccc(Cl)cc3)CN12` (stereo partly specified), the Efficacy with Mus musculus [9] is given as 80%; in the test with Mus musculus [11], 78%; with Mus musculus [14] it was 36%; in the test on Mus musculus [12] it was 70%; in the test on Mus musculus [13] it was 0%. Further, the “Lowest effective concentration for glucose utilization ≥140% of control” value in test [5] is 10 µM.
Take `CC(C)C(=O)N1C[C@H](COc2ccc(Cl)cc2)O[C@@H]1c1ccc(Cl)c(Cl)c1`: the Efficacy in the test on Mus musculus [9] worked out at 24%; in the test with Mus musculus [11], 6%; in the test on Mus musculus [14] it was 21%; in the test on Mus musculus [12] it was 20%; in the test on Mus musculus [13], 32%. In addition, the “Lowest effective concentration for glucose utilization ≥140% of control” value in test [5] worked out at 30 µM.
On to `O=C1CCC[C@]2(c3ccccc3)O[C@H](COc3ccc(Cl)cc3)CN12`, for which the Efficacy in the test with Mus musculus [9] is reported as 50%; in the test with Mus musculus [11], 54%; with Mus musculus [14] it was 29%; with Mus musculus [12], 10%; with Mus musculus [13], 42%. Moreover, the “Lowest effective concentration for glucose utilization ≥140% of control” value in test [5] came out at 30 µM.
For the molecule `O=C1CC[C@]2(c3ccc(Cl)cc3)S[C@H](COc3ccc(Cl)cc3)CN12`, the Efficacy with Mus musculus [9] is listed as 9%; with Mus musculus [11] it was 11%; in the test with Mus musculus [14], 14%; in the test with Mus musculus [12], -11%; in the test with Mus musculus [13] it was 28%. Further, the “Lowest effective concentration for glucose utilization ≥140% of control” value in test [5] is above 300 µM.
